# Results as given in publication PMC4424118 (Nature structural & molecular biology, 2015).
# T1: MRGPRX2 (Homo sapiens, UniProt Q96LB1)
# T1 sequence (Q96LB1 1-330): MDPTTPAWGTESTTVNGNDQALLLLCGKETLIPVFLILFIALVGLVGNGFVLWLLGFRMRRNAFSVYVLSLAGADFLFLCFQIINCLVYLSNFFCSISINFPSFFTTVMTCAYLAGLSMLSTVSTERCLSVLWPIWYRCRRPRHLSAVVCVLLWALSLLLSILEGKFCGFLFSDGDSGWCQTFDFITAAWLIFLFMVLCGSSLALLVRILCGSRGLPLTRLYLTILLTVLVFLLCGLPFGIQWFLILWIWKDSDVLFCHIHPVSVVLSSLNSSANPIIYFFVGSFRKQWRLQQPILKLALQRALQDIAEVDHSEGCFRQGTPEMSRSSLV
# T2: HTR1A serotonin receptor (Homo sapiens, UniProt P08908)
# T2 sequence (P08908 1-422): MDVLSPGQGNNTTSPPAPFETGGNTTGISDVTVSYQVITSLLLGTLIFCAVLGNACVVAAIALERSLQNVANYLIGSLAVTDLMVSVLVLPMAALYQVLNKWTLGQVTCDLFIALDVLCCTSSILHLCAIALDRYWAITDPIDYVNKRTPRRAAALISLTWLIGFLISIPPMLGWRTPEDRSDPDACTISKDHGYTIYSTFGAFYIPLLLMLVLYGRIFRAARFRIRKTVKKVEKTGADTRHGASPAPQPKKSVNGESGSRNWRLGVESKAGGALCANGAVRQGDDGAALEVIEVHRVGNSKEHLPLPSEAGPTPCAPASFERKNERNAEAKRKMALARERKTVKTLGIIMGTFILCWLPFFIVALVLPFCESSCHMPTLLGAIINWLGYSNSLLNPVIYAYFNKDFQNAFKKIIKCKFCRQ
# T3: DRD4 dopamine receptor (Homo sapiens, UniProt P21917)
# T3 sequence (P21917 1-419): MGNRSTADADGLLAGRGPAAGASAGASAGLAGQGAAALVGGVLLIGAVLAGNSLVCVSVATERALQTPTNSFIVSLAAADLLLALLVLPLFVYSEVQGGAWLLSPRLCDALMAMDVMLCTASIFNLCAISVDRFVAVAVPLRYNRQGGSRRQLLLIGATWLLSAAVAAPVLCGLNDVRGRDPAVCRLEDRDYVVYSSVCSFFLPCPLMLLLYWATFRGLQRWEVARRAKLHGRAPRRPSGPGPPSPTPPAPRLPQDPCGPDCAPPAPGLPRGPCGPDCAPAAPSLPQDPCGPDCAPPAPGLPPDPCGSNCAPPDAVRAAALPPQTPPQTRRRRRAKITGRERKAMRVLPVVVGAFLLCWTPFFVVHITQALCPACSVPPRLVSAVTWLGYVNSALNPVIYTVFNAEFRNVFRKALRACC
# T4: CX3CR1 chemokine receptor (Homo sapiens, UniProt P49238)
# T4 sequence (P49238 1-355): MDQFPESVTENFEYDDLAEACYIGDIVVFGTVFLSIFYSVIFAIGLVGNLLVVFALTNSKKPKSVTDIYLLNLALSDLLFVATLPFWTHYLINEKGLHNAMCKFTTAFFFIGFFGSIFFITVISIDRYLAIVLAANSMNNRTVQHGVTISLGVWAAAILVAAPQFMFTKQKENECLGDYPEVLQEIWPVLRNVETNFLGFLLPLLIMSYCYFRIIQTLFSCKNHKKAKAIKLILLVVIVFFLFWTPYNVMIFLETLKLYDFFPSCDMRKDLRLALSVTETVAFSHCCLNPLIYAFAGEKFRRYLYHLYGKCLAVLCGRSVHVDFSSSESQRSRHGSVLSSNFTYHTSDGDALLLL
# How the values were obtained:
# [1] = target: SSTR3 somatostatin receptor (Homo sapiens, UniProt P32745); assay: PRESTO-TANGO / TANGO β-arrestin recruitment assay, SSTR3; type: cell-based
# Chain of SSTR3 somatostatin receptor (P32745 whole entry): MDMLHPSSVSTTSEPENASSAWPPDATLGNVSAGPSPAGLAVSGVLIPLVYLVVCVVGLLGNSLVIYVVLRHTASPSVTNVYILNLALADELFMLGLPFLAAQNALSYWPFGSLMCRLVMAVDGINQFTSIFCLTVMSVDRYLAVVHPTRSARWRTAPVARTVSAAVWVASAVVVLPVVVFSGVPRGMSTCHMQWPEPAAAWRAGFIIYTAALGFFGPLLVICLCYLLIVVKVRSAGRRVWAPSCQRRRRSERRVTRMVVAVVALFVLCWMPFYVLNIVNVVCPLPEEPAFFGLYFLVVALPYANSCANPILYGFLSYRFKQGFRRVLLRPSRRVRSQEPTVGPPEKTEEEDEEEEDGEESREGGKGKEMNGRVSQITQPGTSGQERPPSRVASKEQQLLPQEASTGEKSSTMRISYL
# [2] = target: T1, MRGPRX2; assay: TANGO β-arrestin recruitment assay, MRGPRX2; type: cell-based; details: NCC-1 screen, confirmed in concentration-response studies
# [3] = test system: 91 orphan and poorly annotated GPCRs; assay: TANGO screen of the NCC-1 library; type: cell-based, human
# [4] = target: T1, MRGPRX2; assay: calcium mobilization assay, stable MRGPRX2 cell line; type: cell-based; details: MRGPRX2-expressing stable cells
# Procedure, shortened: (§1)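 Tetracycline-inducible Flp-In T-Rex HEK-T lines carried FLAG-tagged receptor in pcDNA5/FRT/TO and were kept with 15 μg/ml blasticidin and 100 μg/ml hygromycin B. Expression was induced with 1ug/ml tetracycline for 24 h. The calcium assay used 15,000 cells/well and FLIPR Calcium 4 dye (45 min 37°C, 15 min RT), with 16-point 3-fold dilutions at final 10 μM–0.003 nM. Fluorescence was read for 10 s baseline plus 120 s.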
# [5] = target: T1, MRGPRX2; assay: PI hydrolysis assay, MRGPRX2; type: cell-based
# Procedure, shortened: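 HEK-293T cells were transiently transfected with 10 μg receptor DNA per 15 cm dish and seeded the next day on poly-L-lysine in 1% dialyzed FBS. They were labelled 16 h with 1 μCi/well ³H-inositol in inositol-free DMEM. Concentration series were applied in quadruplicate in HBSS/24 mM NaHCO₃/11 mM glucose/15 mM LiCl, pH 7.4, for 1 h at 37°C. Cells were lysed with 50 mM formic acid, and extracts were counted by SPA beads.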
# [6] = target: NTSR2 neurotensin receptor (Homo sapiens, UniProt O95665); assay: TANGO β-arrestin recruitment assay, NTSR2; type: cell-based; details: for agonist activity at NTSR2 neurotensin receptors: TANGO, agonist mode
# Chain of NTSR2 neurotensin receptor (O95665 whole entry): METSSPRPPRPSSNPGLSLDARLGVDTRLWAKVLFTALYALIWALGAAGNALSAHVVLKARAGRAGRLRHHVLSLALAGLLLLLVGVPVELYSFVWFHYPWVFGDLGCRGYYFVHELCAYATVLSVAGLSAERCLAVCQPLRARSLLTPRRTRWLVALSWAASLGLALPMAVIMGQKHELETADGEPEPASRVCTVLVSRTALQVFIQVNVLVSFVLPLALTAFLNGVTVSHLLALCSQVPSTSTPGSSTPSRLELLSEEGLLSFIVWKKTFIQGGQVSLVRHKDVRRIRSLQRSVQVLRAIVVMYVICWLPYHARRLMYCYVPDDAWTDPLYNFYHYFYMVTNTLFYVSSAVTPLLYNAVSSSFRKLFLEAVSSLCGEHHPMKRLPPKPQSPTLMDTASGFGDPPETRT
# [7] = target: T2, HTR1A serotonin receptor; assay: TANGO assay in antagonist mode, HTR1A; type: cell-based; details: 1 μM clozapine
# [8] = target: HTR1D serotonin receptor (Homo sapiens, UniProt P28221); assay: TANGO assay in antagonist mode, HTR1D; type: cell-based; details: 1 μM clozapine
# Chain of HTR1D serotonin receptor (P28221 whole entry): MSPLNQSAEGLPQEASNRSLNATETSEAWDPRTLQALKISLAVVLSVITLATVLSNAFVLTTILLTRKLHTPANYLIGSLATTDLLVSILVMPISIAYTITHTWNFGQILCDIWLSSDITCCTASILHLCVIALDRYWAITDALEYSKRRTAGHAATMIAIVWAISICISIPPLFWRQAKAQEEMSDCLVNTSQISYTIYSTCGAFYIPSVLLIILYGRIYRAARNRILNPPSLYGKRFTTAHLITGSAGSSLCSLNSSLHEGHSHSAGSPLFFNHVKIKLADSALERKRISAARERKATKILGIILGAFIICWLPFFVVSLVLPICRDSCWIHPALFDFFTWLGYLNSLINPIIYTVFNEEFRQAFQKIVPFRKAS
# [9] = target: T5, MRGPRX1 (Homo sapiens, UniProt Q96LB2); assay: calcium mobilization assay, stable MRGPRX1 cell line; type: cell-based; details: MRGPRX1-expressing stable cells
# T5 sequence (Q96LB2 whole entry): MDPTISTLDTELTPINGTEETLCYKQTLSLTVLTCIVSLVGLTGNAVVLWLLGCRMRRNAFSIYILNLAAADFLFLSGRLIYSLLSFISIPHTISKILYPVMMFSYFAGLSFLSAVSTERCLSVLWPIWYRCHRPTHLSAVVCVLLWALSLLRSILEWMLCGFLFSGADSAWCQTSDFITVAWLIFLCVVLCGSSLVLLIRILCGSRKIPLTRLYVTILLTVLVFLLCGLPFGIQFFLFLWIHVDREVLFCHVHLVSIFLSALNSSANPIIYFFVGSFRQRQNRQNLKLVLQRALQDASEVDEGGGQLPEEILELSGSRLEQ
# Procedure, shortened: as §1
# [10] = target: MLNR motilin receptor TANGO construct; assay: TANGO
# Chain of MLNR motilin receptor TANGO construct (O43193 whole entry): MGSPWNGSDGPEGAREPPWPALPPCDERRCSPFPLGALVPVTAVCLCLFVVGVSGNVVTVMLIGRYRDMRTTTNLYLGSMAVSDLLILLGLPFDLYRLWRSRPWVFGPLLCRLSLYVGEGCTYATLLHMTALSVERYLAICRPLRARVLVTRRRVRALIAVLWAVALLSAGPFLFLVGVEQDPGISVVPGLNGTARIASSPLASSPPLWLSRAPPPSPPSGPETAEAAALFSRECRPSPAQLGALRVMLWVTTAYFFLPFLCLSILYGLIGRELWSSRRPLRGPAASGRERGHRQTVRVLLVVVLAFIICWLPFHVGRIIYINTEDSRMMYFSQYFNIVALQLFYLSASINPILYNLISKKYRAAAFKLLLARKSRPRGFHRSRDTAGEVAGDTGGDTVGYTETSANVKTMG
# [11] = target: T5, MRGPRX1; assay: cAMP; type: cell-based; details: Gs assay, HEK293T cells
# [12] = target: T1, MRGPRX2; assay: cAMP; type: cell-based; details: Gs assay, HEK293T cells
# [13] = target: T6, MRGPRX4 (Homo sapiens, UniProt Q96LA9); assay: cAMP; type: cell-based; details: Gs assay, HEK293T cells
# T6 sequence (Q96LA9 whole entry): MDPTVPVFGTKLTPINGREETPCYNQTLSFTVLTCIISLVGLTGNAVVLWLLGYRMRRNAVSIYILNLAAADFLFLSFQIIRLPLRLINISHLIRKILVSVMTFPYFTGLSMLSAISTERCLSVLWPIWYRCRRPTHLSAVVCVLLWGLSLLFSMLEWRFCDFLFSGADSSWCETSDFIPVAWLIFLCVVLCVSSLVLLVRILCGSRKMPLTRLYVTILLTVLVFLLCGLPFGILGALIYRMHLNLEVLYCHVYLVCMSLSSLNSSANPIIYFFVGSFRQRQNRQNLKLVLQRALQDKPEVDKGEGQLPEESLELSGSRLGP
# [14] = target: T6, MRGPRX4; assay: cAMP; type: cell-based; details: Gi assay, MRGPRX4-expressing cells
# [15] = target: T6, MRGPRX4; assay: calcium mobilization assay, stable MRGPRX4 cell line; type: cell-based; details: MRGPRX4-expressing stable cells
# Procedure, shortened: as §1
# [16] = target: MRGPRX3 (Homo sapiens, UniProt Q96LB0); assay: cAMP; type: cell-based; details: Gs assay, HEK293T cells
# Chain of MRGPRX3 (Q96LB0 whole entry): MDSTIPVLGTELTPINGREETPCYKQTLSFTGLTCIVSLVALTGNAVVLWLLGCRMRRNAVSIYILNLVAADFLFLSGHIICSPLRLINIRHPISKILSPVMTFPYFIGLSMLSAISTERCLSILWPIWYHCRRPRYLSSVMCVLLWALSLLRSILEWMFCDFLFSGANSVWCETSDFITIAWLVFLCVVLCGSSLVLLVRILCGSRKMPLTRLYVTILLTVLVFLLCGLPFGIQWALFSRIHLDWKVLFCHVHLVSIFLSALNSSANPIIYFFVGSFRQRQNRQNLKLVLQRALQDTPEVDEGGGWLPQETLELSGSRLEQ
# [17] = target: MRGPRX4 orphan GPCR (Homo sapiens, UniProt Q96LA9); assay: TANGO β-arrestin recruitment assay, MRGPRX4; type: cell-based; details: initial NCC-1 screen
# Chain of MRGPRX4 orphan GPCR (Q96LA9 whole entry): as the sequence (Q96LA9 whole entry) above
# [18] = test system: 133 non-orphan, non-olfactory GPCR targets; assay: PRESTO-TANGO parallel GPCR-ome screening β-arrestin recruitment assay; type: cell-based, human; details: of 133 non-orphan
# [19] = target: DRD5 dopamine receptor (Homo sapiens, UniProt P21918); assay: TANGO β-arrestin recruitment assay, DRD5; type: cell-based; details: PRESTO-TANGO screen and concentration-response (Fig. 4c)
# Chain of DRD5 dopamine receptor (P21918 whole entry): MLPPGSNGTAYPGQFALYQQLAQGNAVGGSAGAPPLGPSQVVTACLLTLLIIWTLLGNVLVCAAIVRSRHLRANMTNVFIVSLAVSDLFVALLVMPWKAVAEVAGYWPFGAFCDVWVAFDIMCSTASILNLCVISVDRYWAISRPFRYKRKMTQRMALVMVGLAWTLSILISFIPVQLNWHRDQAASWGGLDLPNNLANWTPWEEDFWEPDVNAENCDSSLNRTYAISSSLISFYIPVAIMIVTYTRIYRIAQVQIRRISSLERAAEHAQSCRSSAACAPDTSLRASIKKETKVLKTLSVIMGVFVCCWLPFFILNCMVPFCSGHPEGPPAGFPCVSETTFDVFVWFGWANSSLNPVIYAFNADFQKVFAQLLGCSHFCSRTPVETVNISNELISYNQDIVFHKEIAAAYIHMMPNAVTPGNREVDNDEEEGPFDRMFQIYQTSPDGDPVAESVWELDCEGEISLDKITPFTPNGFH
# [20] = target: T3, DRD4 dopamine receptor; assay: TANGO β-arrestin recruitment assay, DRD4; type: cell-based; details: PRESTO-TANGO screen and concentration-response (Fig. 4b)
# [21] = target: T4, CX3CR1 chemokine receptor; assay: TANGO β-arrestin recruitment assay, CX3CR1; type: cell-based; details: n = 4
# Chain of β-arrestin2-TEV fusion (P32121 whole entry, the tested form may be a part): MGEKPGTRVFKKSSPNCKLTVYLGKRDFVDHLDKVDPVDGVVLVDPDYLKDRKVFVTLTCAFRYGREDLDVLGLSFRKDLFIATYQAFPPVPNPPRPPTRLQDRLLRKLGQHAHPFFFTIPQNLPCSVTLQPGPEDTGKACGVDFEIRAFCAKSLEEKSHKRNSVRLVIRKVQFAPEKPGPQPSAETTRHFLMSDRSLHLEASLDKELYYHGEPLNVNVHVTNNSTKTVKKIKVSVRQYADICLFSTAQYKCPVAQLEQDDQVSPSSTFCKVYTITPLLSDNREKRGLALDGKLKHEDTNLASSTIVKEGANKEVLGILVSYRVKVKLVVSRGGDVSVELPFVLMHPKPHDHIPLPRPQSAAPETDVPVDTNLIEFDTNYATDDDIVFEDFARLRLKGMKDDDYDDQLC
molecule,measurement,setting,value
"CNCCC(Oc1ccc(C(F)(F)F)cc1)c1ccccc1 (centres unmarked) [Fluoxetine, fluoxetine]",agonist activity at SSTR3 in follow-up assays,[1]; follow-up assays (data not shown),not confirmed
same,agonist activity at the SSTR3 somatostatin receptor,[1]; initial PRESTO-TANGO screen,modest agonist activity
CC(C)[C@@H](CN1CC[C@@](C)(c2cccc(O)c2)[C@@H](C)C1)NC(=O)[C@H]1Cc2ccc(O)cc2CN1 [JDTic],activity in the TANGO assay at MRGPRX2,[2],significant activity
CC(C)C[C@H](NC(=O)[C@@H](O)[C@H](N)Cc1ccccc1)C(=O)O [bestatin],number of targets with > 2-fold increase in luminescence,[3]; of 91 targets tested,59
same,percent of targets with > 2-fold increase in luminescence,[3]; of 91 targets tested,65%
COC(=O)C[C@](O)(CCCC(C)(C)O)C(=O)O[C@@H]1C(OC)=C[C@]23CCCN2CCc2cc4c(cc2[C@H]13)OCO4 [homoharringtonine],number of targets with greater than 2-fold reduction in luminescence,[3]; of 91 targets tested,58
same,percent of targets with greater than 2-fold reduction in luminescence,[3]; of 91 targets tested,64%
"CN1CC[C@]2(c3cccc(O)c3)Cc3nc4ccccc4cc3C[C@H]2C1 [SB 205,607]",calcium mobilization response,[4],concentration-dependent responses
same,activity in the TANGO assay at MRGPRX2,[2],most active compounds
same,concentration-dependent activity at MRGPRX2 by PI hydrolysis,[5],confirmed
SR142948,agonist activity at NTSR2 neurotensin receptors,[6],agonists
C[C@@H]1CN([C@H]2CC[C@](C#N)(c3ccc(F)cc3)CC2)CC[C@]1(C(=O)O)c1ccccc1 [levocabastine],antagonism of SR48692- or SR142948-induced arrestin recruitment responses,"[6]; NTSR2-transfected cells, pre-incubation before agonist",antagonists
COc1cccc(OC)c1-c1cc(C(=O)NC2(C(=O)O)C3CC4CC(C3)CC2C4)nn1-c1ccnc2cc(Cl)ccc12 (centres unmarked) [SR48692],agonist activity at NTSR2 neurotensin receptors,[6],agonists
COC(=O)[C@@H]1C[C@H](OC(=O)CSC#N)C(=O)[C@H]2[C@@]1(C)CC[C@H]1C(=O)O[C@H](c3ccoc3)C[C@]21C [RB64],activity in the TANGO assay at MRGPRX2,[2],significant activity
CN1CCN(C2=Nc3cc(Cl)ccc3Nc3ccccc32)CC1 [clozapine],effect of pre-exposure on responses to the agonist LSD,[7],little or no effect
same,effect of pre-exposure on responses to the agonist LSD,[8],little or no effect
BAM8-22,calcium mobilization response,[9],concentration-dependent responses
CN1CCC(=C2c3ccccc3C=Cc3ccccc32)CC1 [cyproheptadine],activity in the TANGO assay at MRGPRX2,[2],showed activity
β-arrestin2-TEV fusion (from UniProt P32121 1-409) (natural protein),fold response above baseline,[10],184 fold
CN1CCC(=C2c3ccccc3CCc3sccc32)CC1 [pizotyline],activity in the TANGO assay at MRGPRX2,[2],showed activity
Oc1ccc(/C=C/c2cc(O)cc(O)c2)cc1 [resveratrol],number of targets with greater than 2-fold reduction in luminescence,[3]; of 91 targets tested,70
same,percent of targets with greater than 2-fold reduction in luminescence,[3]; of 91 targets tested,77%
"CC(C)[C@H]1CC[C@H](C(=O)N[C@H](Cc2ccccc2)C(=O)O)CC1 [Nateglinide, nateglinide]",activity when cAMP was measured at MRGPRX1,[11],inactive
same,selectivity among the 91 targets tested,[3]; NCC-1 screen,apparently selective
same,activity when cAMP was measured at MRGPRX2,[12],inactive
same,activity when cAMP was measured at MRGPRX4,[13],exceedingly modest activity at high concentrations
same,inhibition of the cAMP response to isoproterenol,[14],inability
same,calcium mobilization response,[15],concentration-dependent responses
same,activity when cAMP was measured at MRGPRX3,[16],inactive
same,increase in luminescence over basal levels,[17],45 fold
CN1CCC(=C2c3ccccc3CC(=O)c3sccc32)CC1 [ketotifen],activity in the TANGO assay at MRGPRX2,[2],showed activity
"CCN(CC)C(=O)[C@@H]1C=C2c3cccc4[nH]cc(c34)C[C@H]2N(C)C1 [LSD, lysergic acid diethylamide]",number of tested targets with activity,[18],15
same,activity at the D5 dopamine receptor,[19],displayed activity
same,activity at the D4 dopamine receptor,[20],displayed activity
COc1ccc2c(c1)[C@]13CCCC[C@@H]1[C@H](C2)N(C)CC3 [dextromethorphan],activity in the TANGO assay at MRGPRX2,[2],showed activity
same,concentration-dependent activity at MRGPRX2 by PI hydrolysis,[5],confirmed
CN1CC[C@]23CCCC[C@H]2[C@H]1Cc1ccc(O)cc13 [levorphan],activity in the TANGO assay at MRGPRX2,[2],showed activity
CX3CL1: ligand of the CX3CR1 chemokine receptor (protein) QHHGVTKCNITCSKMTSKIPVALLIHYQQNQASCGKRAIILETRQHRLFCADPKEQWVKDAMQHLDRQAAALTRNGGTFEKQIGEVKPRTTPAAGGMDESVVLEPEATGESSSLEPTPSSQEAQRALGTSPELPTGVTGSSGTRLPPTPKAQDGGPVGTELFRVPPVSTAATWQSSAPHQPGPSLWAEAKTSEAPSTQDPSTQASTASSPAPEENAPSEGQRVWGQGQSPRPENSLEREEMGPVPAHTDAFQDWGPGSMAHVSVVPVSSEGTPSREPVASGSWTPKAEEPIHATMDPQRLGVLITPVPDAQAATRRQAVGLLAFLGLLFCLGVAMFTYQSLQGCPRKMAGEMAEGLRYIPRSCGSNSYVLVPV,EC50,[21],0.34 nM
